Assay outcomes as filed in PubChem.
An excerpt weighted towards active compounds, which were near 1.4% of everything screened.
A3A deaminase = human APOBEC3A DNA deaminase inhibition. 0.41% of 330,000 active. inhibition, % at 20 µM. recombinant A3A, FAM/TAMRA ssDNA deamination fluorescence;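 active = at least 40% inhibition at 20 µM here, with at most 30% in a related deaminase screen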;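 also: plate controls were A3A with DMSO for no effect and wells lacking A3A enzyme for full effect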
CXCR6 block = inhibitors of human CXCR6 receptor | inhibition, % at 20 µM | 0.36% of 360,000 active | CHO-K1 PathHunter CXCR6 beta-arrestin, luminescence | O00574; in the data active = inhibition above about 34%, passing the limit was not always enough;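 also: antagonist mode with CXCL16 agonist at 10 nM final; 0% = 10 nM CXCL16 with DMSO and 100% = unstimulated wells without agonist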
Target sequence (O00574 whole entry, looked up): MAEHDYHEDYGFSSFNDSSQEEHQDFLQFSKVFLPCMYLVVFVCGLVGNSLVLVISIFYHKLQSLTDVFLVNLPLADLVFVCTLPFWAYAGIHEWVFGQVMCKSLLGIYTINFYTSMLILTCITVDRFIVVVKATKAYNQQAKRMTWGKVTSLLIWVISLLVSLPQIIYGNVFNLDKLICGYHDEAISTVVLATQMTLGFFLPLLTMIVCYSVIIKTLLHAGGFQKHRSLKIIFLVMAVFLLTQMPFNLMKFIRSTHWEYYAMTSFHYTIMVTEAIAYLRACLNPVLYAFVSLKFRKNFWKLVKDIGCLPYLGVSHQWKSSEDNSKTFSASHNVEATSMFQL
APJ ag = activates the human apelin receptor APJ; P35414; CHO-K1 APJ PathHunter beta-arrestin, luminescence; 0% DMSO wells, 100% apelin; activation, % at 20 µM; 0.11% of 330,000 active;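 active = activation more than six SD over the plate average, tested at 20 µM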;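 also: 0% = DMSO alone and 100% = apelin-13 at 10 nM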
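Incubation: overnight seeding, 90 min compound at 25 °C, 1 h detection; test system: PathHunter CHO-K1 APJ (AGTRL-1) beta-arrestin reporter cells; amount: 1000 cells/well; doses: one dose, 20 µM compound, 1% DMSO; measured by: beta-gal luminescence; measure: agonist-driven arrestin binding to APJ; benchmarks: negative DMSO alone, positive Apelin-13 at 10 nM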
A3G deaminase = blocks human APOBEC3G single-stranded DNA deamination. Q9HC16. recombinant A3G, ssDNA deamination FAM/TAMRA fluorescence. inhibition, % at 20 µM. 0.28% of 330,000 active;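 active = inhibition of at least 40% at 20 µM, with no more than 30% in the related APOBEC3A deaminase screen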;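 also: plate controls were DMSO wells with A3G for no effect and wells lacking A3G enzyme for full effect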
CCR6 antag = antagonists of human CCR6 receptor. P51684. CHO-K1 CCR6 PathHunter beta-arrestin, luminescence, CCL20-stimulated. inhibition, % at 20 µM. 0.49% of 340,000 active. AID 493098;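 active = compounds whose inhibition of the agonist-driven luminescence signal at 20 µM reaches about 50%, limit read from the data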;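 also: cells stimulated with CCL20 at 14 nM final; plate controls were DMSO with CCL20 for no effect and DMSO without agonist for full effect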
APJ antagonist = antagonists of human APJ apelin receptor | P35414 | CHO-K1 APJ beta-arrestin complementation, luminescence | inhibition, % at 20 µM | 0.32% of 330,000 active;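 active = inhibition above about 40% at 20 µM, limit read from the data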;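 also: cells challenged with 10 nM apelin-13 agonist together with compound; plate controls were apelin-13 plus DMSO wells for no effect and DMSO wells lacking apelin-13 for full effect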
Numbers without * were called inactive; x = no result given.

SMILES	A3A deaminase	CXCR6 block	APJ ag	A3G deaminase	CCR6 antag	APJ antagonist
CN(C)c1nc(N/N=C/c2ccccc2O)nc(Nc2ccc(F)cc2)n1	-4	68*	-3	-6	71*	20
O=C1CSC(=S)N1/N=C/C=C/c1ccccc1	0	46*	-2	-7	34	2
CCCN(CCC)C(=O)c1cc([N+](=O)[O-])cc2c1-c1ccc([N+](=O)[O-])cc1C2=C(C#N)C#N	4	x	5	-1	66*	11
O=C1Nc2ccc(Br)cc2/C1=N\N=C\C1=C(N2CCOCC2)C(=C/c2ccccc2)/CC1	x	41*	x	x	55*	x
S=c1[nH]nc(-c2ccncc2)n1/N=C/c1cccc(Cl)c1	-4	10	-3	53*	10	-8
COc1cc(C(=O)NNC(=S)NC(=O)c2ccc(F)cc2)cc(OC)c1OC	-5	17	-6	-11	5	19
C[C@@H]1CN([C@H](C)CO)C(=O)CCCn2nncc2CO[C@H]1CN(C)Cc1ccc2c(c1)OCCO2	x	1	x	x	x	x
CCOc1ccc(S(=O)(=O)N2CCC(C(=O)NCc3ccncc3)CC2)cc1	0	-2	-2	2	10	9
COc1cc(C=C2CN(C)C(=O)C2=O)ccc1O	x	32	x	x	x	x
N#C/C(=C\c1ccc(-c2cccc([N+](=O)[O-])c2)o1)C(=O)Nc1nc(-c2cccs2)cs1	1	30	-7	-1	84*	30
O=C(N/N=C/c1ccc([N+](=O)[O-])cc1)c1cccs1	-2	-21	7	-13	14	-29
Cc1ccc(NC(=O)c2cc(S(=O)(=O)N3CCCCC3)c[nH]2)cc1Cl	x	2	x	x	x	x
CCCCNC(=O)C[C@@H]1C[C@@]2(C(=O)OC)CCCCC=C2N(Cc2cccc3ccccc23)C1=O	x	3	x	x	x	x
Cc1cc2c3c(c1)C(C)CC(C)(C)N3C(=O)C2=C(C#N)C#N (stereo unspecified)	2	-12	5	1	-2	-44
COc1ccccc1/C=C/c1ccc2cccc(O)c2n1	1	34	-8	-3	63*	39
C=CCN1C(=O)/C(=C/c2ccc(OC(C)=O)c(OCC)c2[N+](=O)[O-])SC1=S	x	42*	x	x	54*	x
N#CC(C#N)=C1C=CC=CN1/C(=C\c1ccco1)C(=O)c1ccc(Cl)cc1	x	103*	x	x	117*	x
O=C(OCn1ncc(Cl)c(Cl)c1=O)c1cccc(C(F)(F)F)c1	0	50*	-1	-7	59*	38
Cc1[nH]n(-c2ccccc2)c(=O)c1/C=N/N1C(=O)c2ccc3c4c(ccc(c24)C1=O)CC3	10	38*	3	8	x	-12
Cc1cc(N(CCO)CCO)ccc1N=Nc1cc(F)ccc1F	10	30	-9	6	44	61*
O=C(NCCN1CCC(n2c(=O)[nH]c3ccccc32)CC1)C(c1ccccc1)c1ccccc1	x	-2	x	x	x	x
CSc1ccccc1NC(=O)CSc1nnc(COc2ccccc2)o1	-1	1	-2	-12	-8	7
O=C(N/N=C1\C/C(=N\NC(=O)c2ccncc2)c2ccccc21)c1ccncc1	-4	30	5	1	56*	-18
CCC1=NN(C(=O)c2ccc(Cl)cc2)C(O)(c2ccc(C)cc2)C1 (stereo unspecified)	2	34	1	-2	64*	29
Cc1ccc(NC2=C/C(=N/S(=O)(=O)c3cccs3)c3ccccc3C2=O)cc1	7	33	1	-4	59*	27
SMILES	A3A deaminase	CXCR6 block	APJ ag	A3G deaminase	CCR6 antag	APJ antagonist
Cc1snc(SCC(=O)c2ccc(F)cc2)c1C#N	-3	1	-2	-5	-18	-13
O=C(NCCc1ccccc1)c1ccc2c(c1)OCCO2	0	-4	-1	-8	3	-4
OC(COc1c(Cl)cc(Cl)cc1Cl)CN1CCCCC1 (stereo unspecified)	-6	0	-6	-10	69*	9
O=C(CN1C(=O)COc2ccc(Cl)cc21)Nc1nccs1	3	-8	-1	-1	-4	10
CN(C)c1ccc(C=c2c3ccccc3n3c2c2c([n+]3C)CCCC2)cc1	x	45*	x	x	47	x
O=C1c2cccnc2-c2ncccc21	1	-5	-3	0	13	4
